This is a sample that favours compounds with a hit; in the whole collection about 4.3% have one here.
OX1R antag-1: antagonists of human orexin 1 receptor (OX1R) | inhibition, % at 6.6 µM | 330,000 compounds, 1.8% hits | OX1R-expressing cells, FRET antagonist read-out | Orexin/Hypocretin receptor type 1 (Homo sapiens), O43613; in the data active = inhibition mostly above about 38%, no sharp cut-off; inactive = mostly below about 40%;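 also: 0% = agonist challenge alone and 100% = reference antagonist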
Target sequence (O43613 whole entry, looked up): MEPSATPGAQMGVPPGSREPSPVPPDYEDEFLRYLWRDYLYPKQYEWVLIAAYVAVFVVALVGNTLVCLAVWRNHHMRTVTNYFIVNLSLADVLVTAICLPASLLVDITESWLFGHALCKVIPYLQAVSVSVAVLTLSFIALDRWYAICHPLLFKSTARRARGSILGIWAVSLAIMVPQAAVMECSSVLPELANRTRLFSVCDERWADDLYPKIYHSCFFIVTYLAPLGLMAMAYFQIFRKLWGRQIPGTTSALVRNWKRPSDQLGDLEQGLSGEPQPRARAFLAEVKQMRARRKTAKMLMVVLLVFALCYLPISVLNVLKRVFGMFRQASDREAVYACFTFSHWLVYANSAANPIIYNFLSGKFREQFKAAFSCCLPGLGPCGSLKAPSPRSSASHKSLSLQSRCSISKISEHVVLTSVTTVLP
TAAR1 antag: human TAAR1 antagonists, primary screen, Fluo-8 calcium fluorescence, CHO RD-HGA16 cells | antagonist | inhibition, % at 3 µM | 360,000 compounds, 1.5% hits | AID 624466, 2012;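 active = inhibition above a per-plate cutoff, the mean inhibition of test compounds on that plate plus 3 SD, cut at about 49% in these data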;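 also: 0% = DMSO plus EC80 beta-PEA response and 100% = DMSO alone without agonist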
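Assay system: RD-HGA16 CHO cells with stable hTAAR1 and Gα16 / Reagent: EC80 β-phenethylamine stimulus / Doses: 3 µM, single point / Timing: dye loading 75 min at 37 °C, then 30 min room temperature / Measured by: Fluo-8 intracellular calcium dye fluorescence, real-time kinetic reads / Controls: vehicle wells and EC80 agonist wells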
GalR3 antagonist: GalR3 antagonists in HEK293 cells, primary screen, cell-based, fluorescence readout. Galanin receptor type 3 (Homo sapiens), O60755. HEK293 GalR3-CNG cAMP membrane potential fluorescence; galR3 body fused to GalR1 C-terminus. inhibition, % at 3 µM. 360,000 compounds, 0.44% hits. AID 651719, 2012;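 active = inhibition above the screen-wide average plus 3 SD, cut at about 13% in these data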;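 also: forskolin and galanin both at EC90 stimulate the cells; cAMP rise reported by CNG channel membrane potential dye signal; 0% = forskolin plus galanin with DMSO and 100% = forskolin alone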
OX1R antag-2: OX1R (HCRTR1) antagonists, primary screen, fluorescence, CHO/OX1R cells, Fluo-8 calcium, orexin A | 330,000 compounds, 0.43% hits | Fluo-8 calcium fluorescence | inhibition, % at 5 µM | Orexin/Hypocretin receptor type 1 (Homo sapiens), O43613;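 active = inhibition above its plate's threshold, mean inhibition of all tested compounds on the plate plus 3 SD, cut at about 37% in these data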;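 also: 0% = orexin A challenge wells and 100% = SB-334867-A antagonist wells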
CHO parental Ca: ATP-evoked calcium signal inhibitors, parental CHO, primary screen, counter-screen for OX1R antagonist project, cell-based, fluorescence, Fluo-8 calcium dye. inhibition, % at 5.6 µM. 330,000 compounds, 0.63% hits. parental CHO-K1, ATP-induced calcium, Fluo-8 fluorescence;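 active = inhibition above that plate's mean sample inhibition plus 3 SD, cut at about 26% in these data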;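 also: 0% = ATP-challenged DMSO wells and 100% = DMSO wells without ATP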
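Assay system – parental CHO cells · Reagent – ATP stimulus · Detection – intracellular calcium via Fluo-8 no-wash fluorescent dye · Evaluation – percent inhibition of ATP-evoked calcium rise, normalized to controls · Controls – ATP wells versus no-ATP DMSO wells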
TAAR1 ag: human TAAR1 agonists, primary screen, Fluo-8 calcium fluorescence, CHO RD-HGA16 cells. Trace amine-associated receptor 1 (Homo sapiens), Q96RJ0. vehicle wells 0%, saturating PEA agonist 100%. activation, % at 3 µM. 360,000 compounds, 0.99% hits. AID 624467, 2012;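 active = activation above the mean activation of all test compounds in the run plus 3 SD, cut at about 38% in these data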
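Test system: RD-HGA16 (CHO) cells co-expressing Gα16 and hTAAR1; dosing: one-point dosing at 3 µM (nominal); timing: 17-24 h seeding, 75 min 37 °C dye, 30 min RT; signal: kinetic Fluo-8 calcium fluorescence; read-out basis: % activation relative to PEA EC100 response; controls: DMSO and PEA EC100; replicates: n 1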
nonsel antag count: nonselective antagonists in TAAR1 counter-screen cells, counter-screen for hTAAR1 antagonist project, cell-based, fluorescence, calcium | counterscreen cell line, antagonist mode | shares compounds with TAAR1 antag | AID 651780, 2012 | 2,400 compounds, 77% hits | inhibition, % at 3 µM; in the data active = inhibition above about 22%;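 also: CHO-Ga16 host cells stimulated with ATP at an EC80 level; 0% = agonist EC80 plus vehicle and 100% = vehicle without agonist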
TAAR1 ant conf: human TAAR1 antagonists, retest of hits, confirmation, cell-based, fluorescence | shares compounds with TAAR1 antag | TAAR1-expressing cells, fluorescence antagonist read-out | inhibition, % at 3 µM | 2,400 compounds, 40% hits; in the data active = inhibition above about 49%;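 also: CHO-Ga16 host cells challenged with agonist PEA near its EC80; 0% = agonist at EC80 plus vehicle and 100% = vehicle with no agonist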
Ga16 nonsel ag: calcium activation in Ga16-expressing cells, counter-screen for TAAR1 antagonist project, cell-based, fluorescence; shares compounds with TAAR1 antag; agonist counterscreen; activation, % at 3 µM; 2,400 compounds, 18% hits; AID 651953, 2012; in the data active = activation above about 12%;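 also: 0% = vehicle wells and 100% = saturating stimulus response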
TAAR1 ag counter: TAAR1 activation by candidate antagonists – cell-based, fluorescence, counter-screen for TAAR1 antagonist project | 2,400 compounds, 2% hits | activation, % at 3 µM | AID 651955, 2012 | shares compounds with TAAR1 antag | hTAAR1 cell line, agonist mode; in the data active = activation above about 37%;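 also: CHO cells stably expressing TAAR1 with calcium dye readout; 0% = DMSO vehicle and 100% = full agonist response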
Active calls of the source: *; x = no result shown.

SMILES	OX1R antag-1	TAAR1 antag	GalR3 antagonist	OX1R antag-2	CHO parental Ca	TAAR1 ag	nonsel antag count	TAAR1 ant conf	Ga16 nonsel ag	TAAR1 ag counter
CC1(c2nnc(-c3cccc(Cl)c3)o2)CC(c2c(Cl)cccc2Cl)=NO1 (configuration not stated)	17.5	63.8*	-2.5	-51.2	-27.5	7.1	21.6*	35.3	1.4	0.7
Cc1cccc(-c2noc(CCC(=O)NCc3ccccc3)n2)c1	29.9	105.6*	-0.6	-10.3	-26.2	7.7	13.2	4.0	7.5	11.7
Cc1cccc(C(=O)Oc2ccc(/C=N/NC(=O)c3ccccc3O)cc2)c1	18.4	68.3*	-0.6	-8.6	13.8	7.1	49.2*	57.7*	7.7	3.6
COC(=O)c1cccc(N2C(=O)C[C@](Sc3ccc(C)cc3)(C(=O)OC)[C@H]2c2ccccc2)c1	x	82.2*	-8.8	x	x	7.0	32.4*	55.3*	4.5	2.0
O=C(CSc1cccs1)Nc1cccc2ccccc12	28.7	23.0	-1.6	-2.9	-11.4	1.9	x	x	x	x
O=C(C(=O)N1CCC(CNS(=O)(=O)Cc2ccccc2)CC1)c1cccs1	x	-10.3	-7.0	x	x	1.4	x	x	x	x
CCCCc1ccc(NS(=O)(=O)c2cccc(C(=O)N3CCNC(=O)C3)c2)cc1	x	0.0	-2.4	x	x	0.2	x	x	x	x
Cc1ccc(S(=O)(=O)NCC(=O)OC(C)C(=O)NC2CCCCC2C)cc1C (configuration not stated)	x	-14.6	-7.2	x	x	2.3	x	x	x	x
CCOc1ccccc1NC(=O)c1cc(-c2cc(OC)c(OC)c(OC)c2)nc2ccccc12	19.6	59.3*	3.4	-24.8	-13.9	5.8	28.9*	50.6*	4.3	2.0
COc1ccc(NC(=O)N(Cc2cc3cc(OC)ccc3[nH]c2=O)CC2CCCO2)cc1 (configuration not stated)	24.2	55.9*	-2.6	-25.8	-16.6	13.4	26.7*	41.0	6.9	4.9
CC(C)(C)OC(=O)N1CCN(C(=O)c2[nH]cnc2C(=O)N[C@@H](Cc2ccccc2)C(=O)OCc2ccccc2)CC1	17.7	68.9*	-1.8	-13.1	-15.0	23.7	22.7*	45.3	6.6	6.7
COc1cccc(-c2nc(-c3ccc(NC(=O)c4cccnc4)cc3)no2)c1	26.4	3.4	1.8	-16.3	-22.7	3.0	x	x	x	x
COc1ccc(O)c(/C=N/Nc2nc(Nc3ccccc3)nc(-n3nc(C)cc3C)n2)c1	28.1	58.8*	-4.1	-20.6	-10.1	13.0	37.3*	47.2	7.4	2.5
COc1cc(/C=N/NC(=O)c2cccnc2)ccc1OS(=O)(=O)c1cc(C)ccc1C	26.2	63.9*	-0.9	-19.5	-11.6	25.1	31.6*	57.2*	13.9*	11.8
COc1cc(O)c(CC=C(C)C)c(O)c1C(=O)CCc1ccc(O)cc1	9.0	89.5*	-8.5	35.9	38.9*	26.2	44.4*	60.8*	16.3*	22.8
COc1ccc(C(=O)Nc2cccc(/C(C)=N/NC(=O)c3ccc([N+](=O)[O-])c(C)c3)c2)cc1OC	55.0	60.5*	-2.6	-11.3	-1.9	21.1	44.1*	66.4*	11.6*	9.8
CC1(C(=O)NS(=O)(=O)C2CC2)CCN(C(=O)c2ccc(F)c(Cl)c2)C1 (configuration not stated)	x	-0.3	-3.6	x	x	0.3	x	x	x	x
CC(=O)c1c(COC(=O)c2ccco2)nc2ccccc2[n+]1[O-]	39.6	4.8	-0.7	-23.5	-16.5	8.7	x	x	x	x
